Reference: ChEMBL document CHEMBL1147254, “New bioactive polyphenols from Theobroma grandiflorum ("cupuaçu")” (J Nat Prod, 2003)

How the values were obtained:
[1] = test system: Radical scavenging activity; experiment: Antioxidant activity assessed as DPPH radical scavenging activity after 30 mins; assay type: functional
In short: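 Test samples in DMSO were mixed with a 300 µM ethanolic DPPH solution and incubated at 37 °C.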

[2] = test system: HCT-116; experiment: Cytotoxicity against human HCT116 cells after 72 hrs by MTT assay; assay type: functional, cell-based; conditions: HCT-116, 72 h
In short: (§1)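 About 30 000 cells per well were seeded in 96-well plates, and the medium was replaced once cultures reached 40% confluence.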

[3] = test system: SW480; experiment: Cytotoxicity against human SW480 cells after 72 hrs by MTT assay; assay type: functional, cell-based; conditions: SW480, 72 h; in short: as §1

| IC50 [1] [µM] | SMILES | IC50 [2] [µM] | IC50 [3] [µM] |
| --- | --- | --- | --- |
| 68.1 | O=C(O)[C@H]1O[C@@H](Oc2c(O)cc(O)c3c(=O)cc(-c4ccc(O)cc4)oc23)[C@H](O)[C@@H](O)[C@@H]1O |  |  |
| 69.2 | COC(=O)[C@H]1O[C@@H](Oc2c(O)cc(O)c3c(=O)cc(-c4ccc(O)cc4)oc23)[C@H](O)[C@@H](O)[C@@H]1O |  |  |
| 41.6 | COC(=O)[C@H]1O[C@@H](Oc2c(-c3ccc(O)c(O)c3)oc3cc(O)cc(O)c3c2=O)[C@H](O)[C@@H](O)[C@@H]1O |  |  |
| 58.2 | O=C(O)[C@H]1O[C@@H](Oc2c(O)cc(O)c3c(=O)cc(-c4ccc(O)c(O)c4)oc23)[C@H](O)[C@@H](O)[C@@H]1O |  |  |
| 49 | Oc1cc(O)c2c(c1)O[C@H](c1ccc(O)c(O)c1)[C@H](O)C2 [(-)-EPICATECHIN] |  |  |
| 49 | Oc1cc(O)c2c(c1)O[C@H](c1ccc(O)c(O)c1)[C@@H](O)C2 [CIANIDANOL] |  |  |
| 89.7 | O=c1c(O)c(-c2ccc(O)cc2)oc2cc(O)cc(O)c12 [KAEMPFEROL] |  |  |
| 44.4 | O=C(O)[C@H]1O[C@@H](Oc2c(-c3ccc(O)c(O)c3)oc3cc(O)cc(O)c3c2=O)[C@H](O)[C@@H](O)[C@@H]1O [QUERCETIN GLUCURONIDE] |  |  |
| 120 | O=C(O)[C@H]1O[C@@H](Oc2c(O)cc(O)c3c(=O)cc(-c4ccc(O)c(O)c4)oc23)[C@H](O)[C@@H](OS(=O)(=O)O)[C@@H]1O [THEOGRANDIN II] | 143 | 125 |
| 341 | O=C(O)[C@H]1O[C@@H](Oc2c(O)cc(O)c3c(=O)cc(-c4ccc(O)cc4)oc23)[C@H](O)[C@@H](OS(=O)(=O)O)[C@@H]1O [THEOGRANDIN I] | 205 | 164 |

| SMILES | IC50 [1] [µM] | IC50 [2] [µM] | IC50 [3] [µM] |
| --- | --- | --- | --- |
| O=c1c(O)c(-c2ccc(O)c(O)c2)oc2cc(O)cc(O)c12 [QUERCETIN] | 39.7 |  |  |
